We go through 8 compounds from ChEMBL document CHEMBL3244091, “Effects of thiophene analogues of chloroamphetamines on central serotonergic mechanisms” (J Med Chem, 1978).

Data set [1] concerns Mus musculus. Put plainly: Increase in spontaneous locomotor activity in ICR Swiss mouse at 10 mg/kg, ip measured after 30 to 270 mins post compound administration. In kind it is functional, organism-based. Further details: dose 10 mg/kg. The procedure, abridged: (§1)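 Male ICR Swiss mice (20-25 g), compound in saline ip, housed three per cage at ≤18 °C. Starting 30 min and 4.5 h after injection, each mouse was placed in a circular actophotometer (25 cm diameter, four photocells, central light) for 30 min. A count was scored per cross of two consecutive beams (locomotion only). Means of at least eight animals per group.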

Data set [2] can be described thus: Toxicity in ip dosed ICR Swiss mouse. The conditions noted are these: in vivo. In kind it is organism-based.
The test system of data set [3] is Rattus norvegicus. In words: Reduction in 5-HT level in Wistar rat brain synaptosomes at 15 mg/kg, ip measured after 4 hrs by fluorometric assay. Format: functional. Also noted: scale not given: the % may be the effect or the level left. The conditions noted are these: route intraperitoneal.
Data set [4] concerns the target Sodium-dependent serotonin transporter (Rattus norvegicus) (UniProt P31652). Put plainly: Inhibition of SERT-mediated 5-HT uptake in Wistar rat brain synaptosomes at 0.2 uM. Format: subcellular.
The subject of data set [5] is Rattus norvegicus. In words: Inhibition of SERT-mediated 5-HT uptake in Wistar rat brain at 15 mg/kg, ip measured after 24 hrs. Format: functional. The conditions noted are these: route intraperitoneal. The procedure, abridged: (§2)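 Male Wistar-derived rats were dosed ip (saline vehicle) and killed 24 h or 7 days later. Whole brains were homogenized in 8 vol 0.25 M sucrose.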

The test system of data set [6] is Rattus norvegicus. Put plainly: Reduction in 5-HT level in Wistar rat brain synaptosomes at 15 mg/kg, ip measured after 24 hrs by fluorometric assay. In kind it is functional. Further details: scale not given: the % may be the effect or the level left. The note with it: route intraperitoneal.
The test system of data set [7] is Mus musculus. Put plainly: Increase in spontaneous locomotor activity in ICR Swiss mouse at 10 mg/kg, ip measured after 4 hrs post compound administration. Further details: dose 10 mg/kg. Format: functional, organism-based. The procedure, abridged: as §1
For data set [8], the target named is Sodium-dependent serotonin transporter (Rattus norvegicus, UniProt P31652). Put plainly: Inhibition of SERT-mediated 5-HT uptake in Wistar rat brain synaptosomes. Format: subcellular.
For data set [9], the system named is Rattus norvegicus. In words: Reduction in 5-HT level in Wistar rat brain synaptosomes at 15 mg/kg, ip measured after 7 days by fluorometric assay. The conditions noted are these: route intraperitoneal. Also noted: scale not given: the % may be the effect or the level left. Format: functional.
Data set [10] has as its system Rattus norvegicus. In words: Inhibition of SERT-mediated 5-HT uptake in Wistar rat brain at 15 mg/kg, ip measured after 7 days. The conditions noted are these: 168 h, route intraperitoneal. In kind it is functional. In a few lines: as §2
Data set [11] is filed under the species Rattus norvegicus. In words: Ratio of PCA IC50 to compound IC50 for MAO in Wistar rat brain using [3H]serotonin as substrate.
The nature of data set [12]: Inhibition of MAO in Wistar rat brain using [3H]serotonin as substrate.
In data set [13] the test system is Rattus norvegicus. In words: Inhibition of SERT-mediated 5-HT uptake in Wistar rat brain at 7.5 mg/kg, ip measured after 7 days. The note with it: 168 h, route intraperitoneal. Format: functional. In a few lines:
as §2

In data set [14] the test system is Rattus norvegicus. Put plainly: Reduction in 5-HT level in Wistar rat brain synaptosomes at 7.5 mg/kg, ip measured after 7 days by fluorometric assay. The conditions noted are these: route intraperitoneal. Also noted: scale not given: the % may be the effect or the level left. In kind it is functional.
Data set [15] concerns Rattus norvegicus. Put plainly: Reduction in 5-HT level in Wistar rat brain synaptosomes at 7.5 mg/kg, ip measured after 4 hrs by fluorometric assay. In kind it is functional. Also noted: scale not given: the % may be the effect or the level left. The conditions noted are these: route intraperitoneal.
Data set [16] deals with Rattus norvegicus. In words: Inhibition of SERT-mediated 5-HT uptake in Wistar rat brain at 7.5 mg/kg, ip measured after 24 hrs. The conditions noted are these: route intraperitoneal. Format: functional. The procedure, abridged:
as §2

Data set [17] concerns Rattus norvegicus. In words: Reduction in 5-HT level in Wistar rat brain synaptosomes at 7.5 mg/kg, ip measured after 24 hrs by fluorometric assay. In kind it is functional. Further details: scale not given: the % may be the effect or the level left. The conditions noted are these: route intraperitoneal.

By LD50 is commonly meant the dose at which mortality reaches 50%. A word on the inhibition: it is the share of the control response that was lost under treatment. Usually inhibition in vivo stands for how much of the control response was suppressed. The IC50 is the concentration that gives 50% inhibition.

Structures are written as SMILES. Activity calls are given as the source filed them. The rule behind the calls is not given here.

Sodium-dependent serotonin transporter (Rattus norvegicus), sequence (P31652 whole entry): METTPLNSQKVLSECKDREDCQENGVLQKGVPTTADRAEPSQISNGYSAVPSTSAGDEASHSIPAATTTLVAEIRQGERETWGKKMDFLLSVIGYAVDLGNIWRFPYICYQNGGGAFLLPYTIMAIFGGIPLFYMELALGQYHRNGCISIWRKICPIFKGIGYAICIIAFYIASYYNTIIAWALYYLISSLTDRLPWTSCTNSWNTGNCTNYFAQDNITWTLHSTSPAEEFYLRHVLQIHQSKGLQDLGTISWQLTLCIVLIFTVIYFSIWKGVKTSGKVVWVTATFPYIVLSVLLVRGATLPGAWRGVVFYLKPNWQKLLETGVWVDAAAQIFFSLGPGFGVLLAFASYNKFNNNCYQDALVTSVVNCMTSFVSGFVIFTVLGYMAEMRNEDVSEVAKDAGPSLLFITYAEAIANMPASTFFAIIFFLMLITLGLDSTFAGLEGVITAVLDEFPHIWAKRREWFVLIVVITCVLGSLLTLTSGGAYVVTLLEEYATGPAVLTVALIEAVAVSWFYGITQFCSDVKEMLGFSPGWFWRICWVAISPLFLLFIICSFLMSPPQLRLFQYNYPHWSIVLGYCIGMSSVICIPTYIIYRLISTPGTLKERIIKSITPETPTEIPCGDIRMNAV
Sodium-dependent serotonin transporter, sequence (P31652 whole entry): as above

Consider `CC(N)Cc1cccs1.Cl` (racemic), for which the result in the data set with Mus musculus [1] was Active. In data set [2], this compound displayed an LD50 of 162 mg/kg. This compound came in with an Activity in the data set with Rattus norvegicus [3] of 4.3%. This compound had an inhibition in data set [4] of 5.3%.

`CC(N)Cc1ccc(Cl)s1.Cl` (racemic) showed an inhibition in vivo at 15 mg/kg in the data set with Rattus norvegicus [5] of 4.1%. Further, the Activity in the data set with Rattus norvegicus [6] came to 15.4%; in the data set with Rattus norvegicus [3], 14.5%. Besides, the result in the data set on Mus musculus [1] and in the data set with Mus musculus [7] was Active. In data set [2], this compound returned a 50% lethal dose (LD50) of 113 mg/kg. This compound also displayed an inhibition in data set [4] of 17.7%.

Regarding `CC(N)Cc1sccc1Cl.Cl` (racemic), in the data set on Mus musculus [1], the outcome was inactive. This compound also yielded an LD50 in [2] of 101 mg/kg. The Activity in the data set with Rattus norvegicus [3] was 2.8%. The compound further had an inhibition in data set [4] of 6.6%.

Turning to `CC(N)Cc1cc(Cl)c(Cl)s1.Cl` (racemic), the inhibition in vivo at 15 mg/kg with Rattus norvegicus [5] was determined as 30.4%; with Rattus norvegicus [10], 32.4%. The values for the Activity in the data set with Rattus norvegicus [6], in the data set with Rattus norvegicus [9] and with Rattus norvegicus [3] were 50.7%, 41.6% and 49.3%, respectively. The same compound had an IC50 in data set [8] of 450 nM. Also, the result in the data set on Mus musculus [1] was Active. Further, in data set [2], the LD50 is 133 mg/kg. Besides, the inhibition in data set [4] stood at 40.5%.

As for `CC(N)Cc1scc(Cl)c1Cl.Cl` (racemic), the inhibition in vivo at 15 mg/kg in the data set with Rattus norvegicus [5] was 0.4%. Besides, the Activity with Rattus norvegicus [6] is 11.7%; with Rattus norvegicus [3], 10.3%. Besides, the result in the data set with Mus musculus [1] was Active. The compound further showed an LD50 in data set [2] of 121 mg/kg. Also, the Ratio IC50 in the data set filed under Rattus norvegicus [11] came to 15. The same compound yielded an inhibition in data set [4] of 27.5%. In data set [12], the IC50 turned out to be 250 nM.

For `CC(N)Cc1sc(Cl)cc1Cl.Cl` (racemic), the inhibition in vivo at 15 mg/kg in the data set on Rattus norvegicus [5] worked out at 24.5%. Moreover, the Activity was found to be 13.3% with Rattus norvegicus [6] and 12.1% with Rattus norvegicus [3]. Besides, in the data set on Mus musculus [1], the result was inactive. Moreover, in data set [2], the LD50 stood at 135 mg/kg. Further, in [4], the inhibition turned out to be 19.4%. Besides, the IC50 in data set [12] was 2500 nM.

Consider `CC(N)Cc1ccc(Cl)cc1.Cl` (racemic), for which the inhibition in vivo at 7.5 mg/kg amounted to 34.3% with Rattus norvegicus [13] and 45.5% in the data set with Rattus norvegicus [16]. In addition, the Activity in the data set with Rattus norvegicus [14] is reported as 63.7%; in the data set on Rattus norvegicus [15], 48.6%; in the data set on Rattus norvegicus [17], 47.6%. Further, the IC50 in [8] turned out to be 500 nM; in [12], 3700 nM. The compound also returned an LD50 in data set [2] of 64 mg/kg. Besides, the outcome in the data set with Mus musculus [7] was Active. The inhibition in data set [4] stood at 38.4%.

`CC(N)Cc1cc(Cl)cs1.Cl` (racemic) had an inhibition in vivo at 15 mg/kg in the data set with Rattus norvegicus [5] of 6.7%. The figures for the Activity in the data set on Rattus norvegicus [6] and in the data set with Rattus norvegicus [3] were 18.3% and 22.1%, respectively. Further, in the data set on Mus musculus [1], the result was Active. In [2], this compound had an LD50 of 128 mg/kg. The inhibition in data set [4] came out at 18.7%.
